Measurements taken from paper PMC5189635 (ChemMedChem, 2016).
Converted amounts (≈) assume the structure as drawn. Like-named read-outs stand apart in the source and are kept apart here. Marks after values point to notes of the source that are not given here.

Legend:
E. coli C291-b1 = assay: MIC, E. coli C291-b1; format: cell-based
Klebisiella spp. = assay: MIC, Klebisiella spp.; format: cell-based
K. pneumoniae BARB 105 = assay: MIC, K. pneumoniae BARB 105; format: cell-based
[1] = test system: P. aeruginosa T15464 (MDR); assay: MIC, P. aeruginosa T15464; format: cell-based
A. baumanii ATCC9955 = assay: MIC, A. baumanii ATCC9955; format: cell-based
S. typhimurium SL1344 = assay: MIC, S. typhimurium SL1344; format: cell-based
E. coli NR698 = assay: Bacteriostatic effect; format: cell-based; settings: Addition None
E. coli MC4100 = assay: Bacteriostatic effect; format: cell-based
[2] = test system: Shigella flexneri ATCC12022; assay: Bacteriostatic effect; format: cell-based
How it was run: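 Broth microdilution per CLSI guidelines: LB with 0.2% glucose, exponential-phase cells (OD600 ≈ 0.5), 2% DMSO final. Permeabilizer, where added, was PMBN 25 μg/mL or NAB7061 4 μg/mL. Incubated 24 h at 37 °C with shaking at 250 rpm. Run in triplicate in three separate experiments. MIC is the lowest concentration with no growth.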

H+-ATPase = H+-ATPase (Escherichia coli, UniProt P0ABB0+P0ABB4); assay: In vitro ATPase activity, H+-ATPase; format: biochemical; settings: read-out: ATPase activity IC50
SpuB ATPase = SpuB ATPase (Pseudomonas aeruginosa, UniProt Q9I6J3); assay: In vitro ATPase activity, SpuB; format: biochemical; settings: read-out: ATPase activity IC50
PaSecA = PaSecA (Pseudomonas aeruginosa, UniProt Q9LCT3); settings: read-out: Protein translocation IC50; PaSecA-liposomes; published RB; cited from earlier work
[3] = E. coli C291-b1, NAB7061 4 μg/mL
[4] = Klebisiella spp., Addition None
[5] = Klebisiella spp., NAB7061 4 μg/mL
[6] = K. pneumoniae BARB 105, NAB7061 4 μg/mL
[7] = K. pneumoniae BARB 105, PMBN 25 μg/mL
[8] = P. aeruginosa T15464 (MDR), NAB7061 4 μg/mL
[9] = P. aeruginosa T15464 (MDR), PMBN 3 μg/mL
[10] = Pseudomonas aeruginosa, read-out: MIC100
[11] = A. baumanii ATCC9955, NAB7061 4 μg/mL
[12] = A. baumanii ATCC9955, PMBN 25 μg/mL
[13] = Acinetobacter baumannii, ATCC9955
[14] = S. typhimurium SL1344, NAB7061 4 μg/mL
[15] = S. typhimurium SL1344, PMBN 25 μg/mL
[16] = Salmonella enterica, TYPHIMURIUM
[17] = Klebisiella spp., PMBN 25 μg/mL

Chain of H+-ATPase (P0ABB0 whole entry): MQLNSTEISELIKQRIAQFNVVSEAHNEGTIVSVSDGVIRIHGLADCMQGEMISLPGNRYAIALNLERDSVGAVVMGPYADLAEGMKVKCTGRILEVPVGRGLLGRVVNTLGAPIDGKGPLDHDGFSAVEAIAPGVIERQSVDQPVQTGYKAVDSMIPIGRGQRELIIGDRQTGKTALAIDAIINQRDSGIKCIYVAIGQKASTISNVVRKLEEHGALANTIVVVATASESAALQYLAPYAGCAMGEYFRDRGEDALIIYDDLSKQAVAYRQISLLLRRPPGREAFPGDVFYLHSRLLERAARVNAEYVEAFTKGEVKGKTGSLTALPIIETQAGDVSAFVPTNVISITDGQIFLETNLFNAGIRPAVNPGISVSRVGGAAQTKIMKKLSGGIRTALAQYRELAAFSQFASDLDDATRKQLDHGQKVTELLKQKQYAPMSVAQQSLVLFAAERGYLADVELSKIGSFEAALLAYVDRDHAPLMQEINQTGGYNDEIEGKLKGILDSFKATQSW
Chain of H+-ATPase (P0ABB4 2-460): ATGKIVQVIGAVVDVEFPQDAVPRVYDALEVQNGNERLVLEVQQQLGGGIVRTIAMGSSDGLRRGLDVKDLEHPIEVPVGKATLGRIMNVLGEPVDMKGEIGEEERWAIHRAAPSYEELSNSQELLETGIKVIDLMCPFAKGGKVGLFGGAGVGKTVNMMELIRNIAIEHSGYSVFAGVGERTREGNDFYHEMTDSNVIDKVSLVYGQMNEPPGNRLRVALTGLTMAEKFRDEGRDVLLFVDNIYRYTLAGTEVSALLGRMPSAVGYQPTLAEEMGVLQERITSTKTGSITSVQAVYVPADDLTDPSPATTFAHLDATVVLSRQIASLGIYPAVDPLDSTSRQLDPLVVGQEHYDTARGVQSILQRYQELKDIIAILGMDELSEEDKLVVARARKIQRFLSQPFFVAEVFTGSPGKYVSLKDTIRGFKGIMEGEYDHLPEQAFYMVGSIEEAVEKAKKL
Chain of H+-ATPase (P0ABA6 whole entry, further chain): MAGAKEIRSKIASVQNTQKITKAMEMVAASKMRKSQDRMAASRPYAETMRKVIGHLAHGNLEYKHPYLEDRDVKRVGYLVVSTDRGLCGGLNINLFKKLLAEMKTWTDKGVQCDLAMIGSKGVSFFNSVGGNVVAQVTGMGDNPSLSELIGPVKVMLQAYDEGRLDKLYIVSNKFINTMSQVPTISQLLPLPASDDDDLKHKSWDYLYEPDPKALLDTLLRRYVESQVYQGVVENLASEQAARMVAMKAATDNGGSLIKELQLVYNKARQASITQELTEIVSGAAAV
Chain of PaSecA (Q9LCT3 whole entry): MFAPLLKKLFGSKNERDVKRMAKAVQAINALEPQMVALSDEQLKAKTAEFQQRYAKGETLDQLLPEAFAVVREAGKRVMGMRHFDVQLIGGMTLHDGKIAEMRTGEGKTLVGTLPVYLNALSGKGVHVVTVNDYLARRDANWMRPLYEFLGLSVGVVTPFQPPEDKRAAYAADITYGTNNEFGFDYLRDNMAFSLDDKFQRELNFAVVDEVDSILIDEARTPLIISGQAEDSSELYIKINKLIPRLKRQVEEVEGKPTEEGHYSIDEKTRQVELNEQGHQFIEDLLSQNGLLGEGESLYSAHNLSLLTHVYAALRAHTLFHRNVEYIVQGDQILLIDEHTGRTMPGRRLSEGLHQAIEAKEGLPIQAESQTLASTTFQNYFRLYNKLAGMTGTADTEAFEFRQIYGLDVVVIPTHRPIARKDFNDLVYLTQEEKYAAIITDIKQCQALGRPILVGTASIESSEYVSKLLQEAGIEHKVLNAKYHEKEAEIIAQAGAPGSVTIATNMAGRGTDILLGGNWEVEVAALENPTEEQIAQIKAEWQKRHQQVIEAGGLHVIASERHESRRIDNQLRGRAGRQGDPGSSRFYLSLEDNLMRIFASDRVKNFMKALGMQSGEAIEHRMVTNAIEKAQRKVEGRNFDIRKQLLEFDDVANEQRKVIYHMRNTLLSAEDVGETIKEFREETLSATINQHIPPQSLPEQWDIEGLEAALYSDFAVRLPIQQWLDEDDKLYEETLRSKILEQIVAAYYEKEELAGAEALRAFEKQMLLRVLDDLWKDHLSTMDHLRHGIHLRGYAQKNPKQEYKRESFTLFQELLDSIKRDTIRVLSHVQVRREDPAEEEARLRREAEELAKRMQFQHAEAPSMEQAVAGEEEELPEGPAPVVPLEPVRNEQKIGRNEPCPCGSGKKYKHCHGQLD

Row | Compound | MIC (E. coli C291-b1; [3]) | MIC (E. coli C291-b1; E. coli C291-b1, PMBN 25 μg/mL) | MIC (Klebisiella spp.; [4]) | MIC (Klebisiella spp.; [5]) | MIC (K. pneumoniae BARB 105; [6]) | MIC (K. pneumoniae BARB 105; [7]) | MIC [1, 8] | MIC [1, 9] | MIC [1, 10] | MIC (A. baumanii ATCC9955; [11]) | MIC (A. baumanii ATCC9955; [12]) | MIC (A. baumanii ATCC9955; [13]) | MIC (S. typhimurium SL1344; [14]) | MIC (S. typhimurium SL1344; [15]) | MIC (S. typhimurium SL1344; [16]) | MIC (Klebisiella spp.; [17]) | further results
1 | CC1(C)S[C@@H]2[C@H](NC(=O)C(C(=O)O)c3ccccc3)C(=O)N2[C@H]1C(=O)O (stereo partly shown) [Carbenicillin] | >1,000 μg/mL | >1,000 μg/mL | >1,250 μg/mL | >1,250 μg/mL | >1,000 μg/mL | >1,000 μg/mL | >1,000 μg/mL | >1,000 μg/mL | > 1000 µg/mL | >1,000 μg/mL | >1,000 μg/mL | > 1000 µg/mL | >500 µg/mL | >500 µg/mL | > 500 µg/mL |  | MIC (E. coli C291-b1; Escherichia coli, C291B1): > 1000 µg/mL; MIC (Klebisiella spp.): > 1250 µg/mL; MIC (K. pneumoniae BARB 105; Klebsiella pneumoniae, BARB105): > 1000 µg/mL; MIC ([1]; Pseudomonas aeruginosa): > 1000 µg/mL
2 | O=C1OC2(c3cc(I)c(O)c(I)c3Oc3c2cc(I)c(O)c3I)c2c(Cl)c(Cl)c(Cl)c(Cl)c21 [RB, Rose Bengal] | >254 ^* μg/mL | 3.2 µg/mL (≈ 3.29 µM) | >1,272 ^* μg/mL | >254 ^* μg/mL | >254 ^* μg/mL | 25.4 µg/mL (≈ 26.1 µM) | 3.2 µg/mL (≈ 3.29 µM) | 0.4 µg/mL (≈ 0.411 µM) |  | 127.2 µg/mL (≈ 131 µM) | 80.6 µg/mL (≈ 82.8 µM) |  | 254 µg/mL (≈ 261 µM) | 17 µg/mL (≈ 17.5 µM) |  | >254 ^* μg/mL | MIC (E. coli NR698): 4.5 µg/mL (≈ 4.62 µM); MIC (E. coli MC4100; E. coli MC4100, Addition None): >1,272 ^* μg/mL; MIC (E. coli MC4100; E. coli MC4100, NAB7061 4 μg/mL): 2.0 µg/mL (≈ 2.05 µM); MIC (E. coli MC4100; E. coli MC4100, PMBN 25 μg/mL): 15.9 µg/mL (≈ 16.3 µM); MIC ([2]; Shigella flexneri ATCC12022, NAB7061 4 μg/mL): 1.6 µg/mL (≈ 1.64 µM); MIC ([2]; Shigella flexneri ATCC12022, PMBN 25 μg/mL): 7.5 µg/mL (≈ 7.7 µM); MIC (E. coli C291-b1; E. coli C291-b1, Addition None): >1,272 ^* μg/mL; MIC (K. pneumoniae BARB 105; K. pneumoniae BARB 105, Addition None): >1,272 ^* μg/mL; MIC ([1]; P. aeruginosa T15464 (MDR), Addition None): >1,272 ^* μg/mL; MIC (A. baumanii ATCC9955; A. baumanii ATCC9955, Addition None): >1,272 ^* μg/mL; MIC (S. typhimurium SL1344; S. typhimurium SL1344, Addition None): >1,272 ^* μg/mL; IC50 (H+-ATPase): 60 µM; IC50 (SpuB ATPase): > 200 µM; IC50 (PaSecA): 1 µM
3 | CN[C@H](CC(C)C)C(=O)N[C@H]1C(=O)N[C@@H](CC(N)=O)C(=O)N[C@H]2C(=O)N[C@H]3C(=O)N[C@H](C(=O)N[C@H](C(=O)O)c4cc(O)cc(O)c4-c4cc3ccc4O)[C@H](O)c3ccc(c(Cl)c3)Oc3cc2cc(c3O[C@@H]2O[C@H](CO)[C@@H](O)[C@H](O)[C@H]2O[C@H]2C[C@](C)(N)[C@H](O)[C@H](C)O2)Oc2ccc(cc2Cl)[C@H]1O [Vancomycin] |  |  | 1000 µg/mL (≈ 690 µM) | 250 µg/mL (≈ 173 µM) |  |  |  |  |  | 250 µg/mL (≈ 173 µM) | 250 µg/mL (≈ 173 µM) | 250 µg/mL (≈ 173 µM) | >250 µg/mL |  | > 250 µg/mL | 250 µg/mL (≈ 173 µM) | MIC (E. coli MC4100; Escherichia coli, MC4100, E. coli MC4100, Addition None): 250 µg/mL (≈ 173 µM); MIC (E. coli MC4100; Escherichia coli, MC4100, E. coli MC4100, PMBN 25 μg/mL): 31.3 µg/mL (≈ 21.6 µM); MIC ([2]; Shigella flexneri, ATCC12022, Shigella flexneri ATCC12022, Addition None): > 250 µg/mL; MIC ([2]; Shigella flexneri, ATCC12022, Shigella flexneri ATCC12022, NAB7061 4 μg/mL): 250 µg/mL (≈ 173 µM); MIC ([2]; Shigella flexneri, ATCC12022, Shigella flexneri ATCC12022, PMBN 25 μg/mL): 62.5 µg/mL (≈ 43.1 µM); MIC (E. coli C291-b1; Escherichia coli, C291B1, E. coli C291-b1, Addition None): > 250 µg/mL; MIC (E. coli C291-b1; Escherichia coli, C291B1, E. coli C291-b1, NAB7061 4 μg/mL): 125 µg/mL (≈ 86.3 µM); MIC (E. coli C291-b1; Escherichia coli, C291B1, E. coli C291-b1, PMBN 25 μg/mL): 31 µg/mL (≈ 21.4 µM); MIC (K. pneumoniae BARB 105; Klebsiella pneumoniae, BARB105, K. pneumoniae BARB 105, Addition None): > 1000 µg/mL; MIC (K. pneumoniae BARB 105; Klebsiella pneumoniae, BARB105, K. pneumoniae BARB 105, NAB7061 4 μg/mL): 1000 µg/mL (≈ 690 µM); MIC (K. pneumoniae BARB 105; Klebsiella pneumoniae, BARB105, K. pneumoniae BARB 105, PMBN 25 μg/mL): 500 µg/mL (≈ 345 µM); MIC ([1]; Pseudomonas aeruginosa, P. aeruginosa T15464 (MDR), Addition None): > 1000 µg/mL; MIC ([1]; Pseudomonas aeruginosa, P. aeruginosa T15464 (MDR), NAB7061 4 μg/mL): > 1000 µg/mL; MIC ([1]; Pseudomonas aeruginosa, P. aeruginosa T15464 (MDR), PMBN 3 μg/mL): 31 µg/mL (≈ 21.4 µM); MIC ([1]; Pseudomonas aeruginosa, read-out: MIC100, clinical MDR P. aeruginosa strain T15464): > 1000 µg/mL
4 | CC[C@H]1OC(=O)[C@H](C)[C@@H](O[C@H]2C[C@@](C)(OC)[C@@H](O)[C@H](C)O2)[C@H](C)[C@@H](O[C@@H]2O[C@H](C)C[C@H](N(C)C)[C@H]2O)[C@](C)(O)C[C@@H](C)C(=O)[C@H](C)[C@@H](O)[C@]1(C)O [erythromycin] |  |  |  |  |  |  |  |  | > 1000 µg/mL |  |  |  |  |  |  |  | 
